# Sampled rows, rich in hits. Any-hit rate of the full collection: about 1.1%.
# LYPLA1 inh – LYPLA1 inhibitors, primary screen, counter-screen for PME1 inhibitor project, biochemical, fluorescence polarization, FP-Rh probe ABPP | recombinant LYPLA1 | inhibition, % at 5.9 µM | 0.16% of 320,000 active;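 active = inhibition above the mean of all tested compounds plus 3 SD, set per campaign, cut at about 14% in these data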;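 note: inhibitors block serine hydrolase probe labeling of LYPLA1 so polarization falls; 0% = enzyme with DMSO and 100% = wells lacking LYPLA1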
# Target sequence (O75608 whole entry, looked up): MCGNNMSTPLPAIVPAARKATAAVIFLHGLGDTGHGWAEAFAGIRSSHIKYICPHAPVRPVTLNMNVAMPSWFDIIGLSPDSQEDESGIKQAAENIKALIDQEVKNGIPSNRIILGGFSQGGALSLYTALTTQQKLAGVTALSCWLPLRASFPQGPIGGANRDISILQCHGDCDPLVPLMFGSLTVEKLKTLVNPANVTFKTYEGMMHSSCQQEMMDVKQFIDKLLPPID
# LYPLA2 counter – LYPLA2 inhibitors, primary screen, counter-screen for PME1 inhibitor project, biochemical, fluorescence polarization, FP-Rh probe ABPP; recombinant LYPLA2; inhibition, % at 5.9 µM; 0.38% of 320,000 active; AID 2177, 2009;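 active = inhibition above the screen-wide mean plus 3 SD, limit set per campaign, cut at about 26% in these data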;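 note: 0% = LYPLA2 with DMSO and 100% = wells lacking LYPLA2 enzyme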
# Target sequence (O95372 whole entry, looked up): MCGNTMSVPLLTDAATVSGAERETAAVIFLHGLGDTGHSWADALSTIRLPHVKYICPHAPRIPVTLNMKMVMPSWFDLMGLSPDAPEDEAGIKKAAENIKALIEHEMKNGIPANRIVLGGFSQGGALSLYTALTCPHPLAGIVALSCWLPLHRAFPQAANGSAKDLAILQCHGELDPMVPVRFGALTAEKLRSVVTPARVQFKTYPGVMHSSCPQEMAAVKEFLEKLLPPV
# PREPL inhibitor – PREPL enzyme inhibitors, primary screen, biochemical, fluorescence polarization. recombinant PREPL, fluorescence polarization activity-based probe. inhibition, % at 5.96 µM. 0.68% of 320,000 active. AID 2751, 2010; in the data active = inhibition above about 43%;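 note: 0% = enzyme with DMSO and 100% = wells lacking enzyme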
# procasp7 counter – procaspase-7 activators, primary screen, counter-screen for procaspase-3 activator project, biochemical, absorbance, HTS, human | recombinant procaspase-7, Ac-DEVD-pNA absorbance 405 nm; D23A/D198A/D206A triple mutant, cannot self-cleave; scale: DMSO 0, 5 µM enzyme 100 | activation, % at 8.5 µM | 0.093% of 330,000 active;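 active = percent activation above the screen-wide mean plus 3 SD, cut at about 25% in these data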
#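 buffer or medium = Zinc-free HEPES/NaCl buffer, pH 7.4 | material = Procaspase-7 triple mutant (PC-7 D3A) | input = 2 µM procaspase-7 mutant as dispensed | signal = Epi-absorbance of released pNA at 405 nm, two timepoints | timing = 1 h preincubation, 2 h reaction | replicates = singlicate compound testing | evaluation = % activation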
# proCasp3 act – activators of human procaspase-3 D3A mutant, primary screen, biochemical, absorbance, PC-3 D3A mutant, single concentration; recombinant procaspase-3 D3A, Ac-DEVD-pNA absorbance 405 nm; 0.11% of 330,000 active; activation, % at 8.5 µM;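 active = activation above the mean of all tested compounds plus 3 SD, cut at about 21% in these data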;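 note: 0% = DMSO alone and 100% = DMSO wells spiked with extra 5 µM PC-3 D3A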
#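 Assay system – Procaspase-3 D3A mutant · Benchmarks – DMSO low control, extra-enzyme high control · Technique – 405 nm absorbance of p-nitroaniline, reads at 0 and 120 min · Doses – 8.5 µM nominal · Measure – % activation between DMSO and enzyme-spiked controls · Also added – Ac-DEVD-pNA chromogenic peptide substrate · Schedule – 1 h compound preincubation, 2 h substrate hydrolysis at 25 °C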
# LYPLA1 conf – LYPLA1 inhibitors, retest, confirmation, counter-screen for PME1 inhibitor project, biochemical, fluorescence polarization, FP-Rh probe ABPP; inhibition, % at 5.9 µM; AID 2233, 2010; recombinant LYPLA1; shares compounds with LYPLA1 inh; 69% of 480 active;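 active = mean inhibition across replicates above the hit cutoff set in the primary screen, cut at about 15% in these data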;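 note: loss of FP-Rh probe labeling of LYPLA1 seen as lower polarization; 0% = LYPLA1 with DMSO and 100% = wells lacking LYPLA1 enzyme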
# LYPLA2 confirm – LYPLA2 inhibitors, retest, confirmation, counter-screen for PME1 inhibitor project, biochemical, fluorescence polarization, FP-Rh probe ABPP; shares compounds with LYPLA2 counter; recombinant LYPLA2; inhibition, % at 5.9 µM; 72% of 1,100 active;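 active = mean inhibition across replicates above the hit cutoff set in the primary screen, cut at about 26% in these data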;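 note: blocked labeling of the enzyme by serine hydrolase FP-Rh probe lowers polarization; 0% = enzyme with DMSO and 100% = wells lacking LYPLA2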
# Active calls of the source: *; · = not tested or not shown.
SMILES,LYPLA1 inh,LYPLA2 counter,PREPL inhibitor,procasp7 counter,proCasp3 act,LYPLA1 conf,others
N#Cc1c(NC(=O)CSc2nc(N)cc(=O)[nH]2)sc2c1CCCC2,46*,14,7,11,7,47*,
COc1ccc(N=C2NC(=O)S/C2=C\c2ccc(N(C)C)cc2)cc1,28*,33*,28,-16,6,27*,LYPLA2 confirm=18
N#Cc1c(N)nc(SCc2ccncc2)c(C#N)c1-c1cccs1,39*,42*,-6,1,-5,41*,LYPLA2 confirm=43*
COc1cc2cc(CCCOC(=O)CCCC(=O)O)oc(=O)c2cc1OC,-1,5,4,0,-3,·,
Cc1[nH]c2ccccc2c1C(=O)CN1CCN(C/C=C/c2ccccc2)CC1,31*,56*,12,-6,0,31*,LYPLA2 confirm=54*
CCOC(=O)/C(C#N)=C/c1ccc(OC)c(OC)c1,2,-3,7,9,2,·,
O=C(CCNC(=O)C1CCN(S(=O)(=O)c2ccc(F)cc2)CC1)Nc1nccs1,0,2,-2,12,11,·,
CN1CC(=O)N(CC(=O)Nc2ccc(OCc3ccccc3)cc2)C1=O,·,·,6,8,6,·,
CSc1nnc(-c2ccccc2SC)o1,3,9,1,4,3,·,
COc1ccc(C(=O)NC(=S)Nc2ccc(N3CCOCC3)c(Cl)c2)cc1[N+](=O)[O-],50*,60*,12,-1,2,54*,LYPLA2 confirm=61*
Cc1ccc(S(=O)(=O)N2CCOCC2)cc1C(=O)OCC(=O)NC1CCS(=O)(=O)C1 (stereo not drawn),0,2,-3,0,9,·,
O=C(Oc1ccc2c3c(c(=O)oc2c1)CCC3)c1ccco1,-6,-4,40,-5,-6,·,
O=C(CCN1CCN(c2ccc([N+](=O)[O-])cc2)CC1)c1ccc(Cl)cc1,37*,73*,7,-26,-26,47*,LYPLA2 confirm=79*
Nc1ccc(O)c2c1C(=O)c1ccccc1C2=O,50*,62*,51*,3,13,36*,LYPLA2 confirm=59*
C=CCNC(=O)C1CC2Cn3c(nc4cc(Cl)c(Cl)cc43)C2N1C (stereo not drawn),2,0,9,1,3,·,
COc1cc(C(=O)NCC(=O)N2CCN(S(=O)(=O)c3ccccc3C(F)(F)F)CC2)cc(OC)c1OC,·,·,41,8,9,·,
Cc1ccc(S(=O)(=O)NCC(=O)NCC(=O)N(C)Cc2ccc3ccccc3c2)cc1C,-5,-10,-6,1,4,·,
COc1ccc(OCC(=O)Nc2ccc(NC(=O)c3cccs3)c(OC)c2)cc1,-4,12,13,12,4,·,
Cc1ccc(/C=C2/C(=N)N3N=C(CC(=O)N4CCCC4)SC3=NC2=O)cc1,-5,4,0,-4,8,·,
CSC(=NC#N)N1CCN(c2ccc([N+](=O)[O-])cc2)CC1,19*,14,9,3,-2,24*,
Cn1c(=O)c(Nc2ccc(Cl)cc2)c2c3c(cccc31)C(=O)c1ccccc1-2,20*,33*,21,-7,-2,34*,LYPLA2 confirm=25
Cc1ccc(NS(=O)(=O)c2cccc(C(=O)N3CCN(c4ncccn4)CC3)c2)cc1,24*,50*,18,1,2,-1,LYPLA2 confirm=2
O=C1c2ccccc2-c2onc3ccc(NCCCn4ccnc4)c1c23,105*,112*,110*,-11,-10,109*,LYPLA2 confirm=117*
